Laboratory results as given in ChEMBL document CHEMBL1143874, “Diazen-1-ium-1,2-diolated and nitrooxyethyl nitric oxide donor ester prodrugs of anti-inflammatory (E)-2-(aryl)-3-(4-methanesulfonylphenyl)acrylic acids: synthesis, cyclooxygenase inhibition, and nitric oxide release studies” (Bioorg Med Chem, 2008).
pIC50: −log10 of the molar value.

Columns and labels:
[1] = Nitric oxide release in PBS at pH 7.4 in 37 degC after 1.5 hrs; assay type: functional; set-up: concentration or dose not given beside the values
Procedure, shortened: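 Test compound at 1.0 · 10^-2 mM in phosphate buffer pH 7.4, incubated 37 °C for 1.5 h. Nitrite was quantified by Griess reaction. % NO released is relative to a theoretical maximum of 2 mol NO/mol for diazeniumdiolates, 1 mol/mol for nitrooxyethyl esters and 3 mol/mol for glycerol trinitrate. Mean of 3 measurements.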

Serum = assay: Nitric oxide in rat serum at pH 7.4 in 37 degC after 1.5 hrs; assay type: ADME, cell-free; set-up: concentration or dose not given beside the values; conditions: pH 7.4, 1.5 h
Procedure, shortened: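 Test compound at 1.0 · 10^-2 mM in phosphate buffer pH 7.4 with 90 µL rat serum added, incubated 37 °C for 1.5 h. Nitrite measured by Griess reaction. % NO released is relative to a theoretical maximum of 2 mol NO/mol for diazeniumdiolates and 1 mol/mol for nitrooxyethyl esters. Mean of 3 measurements.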

[2] = molecular target: T1, Prostaglandin G/H synthase 1 (Ovis aries, UniProt P05979); assay: Inhibition of ovine COX1 by enzyme immunoassay
T1 sequence (P05979 whole entry): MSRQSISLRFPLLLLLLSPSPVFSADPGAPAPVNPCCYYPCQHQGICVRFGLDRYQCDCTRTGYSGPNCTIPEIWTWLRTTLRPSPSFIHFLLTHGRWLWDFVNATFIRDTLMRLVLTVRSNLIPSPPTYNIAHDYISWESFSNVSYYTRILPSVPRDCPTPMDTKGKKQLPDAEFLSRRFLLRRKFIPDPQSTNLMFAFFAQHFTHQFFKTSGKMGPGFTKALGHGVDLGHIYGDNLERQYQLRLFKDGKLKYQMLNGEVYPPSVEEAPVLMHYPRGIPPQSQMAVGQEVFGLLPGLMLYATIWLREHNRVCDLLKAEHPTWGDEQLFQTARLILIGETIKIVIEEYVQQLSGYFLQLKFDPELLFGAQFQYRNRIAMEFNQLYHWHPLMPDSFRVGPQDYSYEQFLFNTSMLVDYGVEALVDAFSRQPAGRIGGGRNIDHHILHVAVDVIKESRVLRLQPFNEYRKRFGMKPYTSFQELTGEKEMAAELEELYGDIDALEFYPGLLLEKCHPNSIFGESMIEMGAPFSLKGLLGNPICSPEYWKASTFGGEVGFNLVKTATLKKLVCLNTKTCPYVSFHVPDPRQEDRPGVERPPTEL

[3] = Nitric oxide release in PBS in presence of 5 mM L-cysteine at pH 7.4 in 37 degC after 1.5 hrs; assay type: functional
Procedure, shortened: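 Phosphate buffer pH 7.4 containing 5.0 mM L-cysteine, with test compound at 1.0 · 10^-2 mM, kept at 37 °C for 1.5 h. Nitrite was determined by Griess reaction. % NO released is relative to a theoretical maximum of 1 mol NO/mol for nitrooxyethyl esters. Mean of 3 measurements.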

Ovis aries = species on record: Ovis aries; assay: Selectivity index, ratio of IC50 for ovine COX1 to IC50 for ovine COX2
Procedure, shortened: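 Ovine COX-1 and COX-2 IC50s were measured by enzyme immunoassay kit. Deviation from the mean was <10%. The index is COX-1 IC50/COX-2 IC50.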

SMILES | Activity [1] [%] | Activity (Serum) [%] | pIC50 [2] | Activity [3] [%] | Ratio IC50 (Ovis aries)
COc1ccc(/C(=C\c2ccc(S(C)(=O)=O)cc2)C(=O)OCCN(C)/[N+]([O-])=N/OCOC(C)=O)cc1 | 3.9 | 77.6 | – | – | –
COc1ccc(/C(=C\c2ccc(S(C)(=O)=O)cc2)C(=O)OCCO[N+](=O)[O-])cc1 | 1.4 | – | 5.96 | 9.2 | –
CS(=O)(=O)c1ccc(/C=C(/C(=O)O)c2ccc(F)cc2)cc1 | – | – | 6.40 | – | –
CN(CCO)/[N+]([O-])=N/[O-].[Na+] | 84.9 | 85 | – | – | –
CS(=O)(=O)c1ccc(/C=C(/C(=O)OCCO[N+](=O)[O-])c2ccc(F)cc2)cc1 | 3.3 | – | 5.80 | 7.6 | –
CS(=O)(=O)c1ccc(/C=C(/C(=O)OCCO[N+](=O)[O-])c2ccccc2)cc1 | 3 | – | 5.21 | 8.5 | –
CC(=O)OCO/N=[N+](\[O-])N(C)CCOC(=O)/C(=C/c1ccc(S(C)(=O)=O)cc1)c1ccc(Br)cc1 | 3.5 | 76.2 | – | – | –
CS(=O)(=O)c1ccc(/C=C(/C(=O)OCCO[N+](=O)[O-])c2ccc(Br)cc2)cc1 | 1 | – | 6.43 | 10.1 | –
O=[N+]([O-])OCC(CO[N+](=O)[O-])O[N+](=O)[O-] | 2.8 | – | – | 10.1 | –
CS(=O)(=O)c1ccc(/C=C(/C(=O)O)c2ccc(Br)cc2)cc1 | – | – | 6.06 | – | –
COc1ccc(/C(=C\c2ccc(S(C)(=O)=O)cc2)C(=O)O)cc1 | – | – | 4.50 | – | –
CS(=O)(=O)c1ccc(/C=C(/C(=O)O)c2ccccc2)cc1 | – | – | 5.82 | – | 0.5
CC(=O)OCO/N=[N+](\[O-])N(C)CCOC(=O)/C(=C/c1ccc(S(C)(=O)=O)cc1)c1ccccc1 | 4.8 | 83 | – | – | –
CC(=O)OCO/N=[N+](\[O-])N(C)CCOC(=O)/C(=C/c1ccc(S(C)(=O)=O)cc1)c1ccc(F)cc1 | 3.6 | 82.1 | – | – | –
